Tests used:
human TOP3B = human TOP3B (Homo sapiens, UniProt O95985); experiment: Inhibition of human TOP3B relaxation of supercoiled DNA; format: biochemical; details: for Inhibition of the DNA relaxation activity of human TOP3B: tested at up to 200 μM concentration
In short: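 TOP3B (Sf9-expressed, GST/gel-filtration purified) and E. coli-expressed His-TDRD3 each at 18 nM, then DMSO or test compound, then 500 ng supercoiled pBAD/Thio plasmid; 20 mM HEPES-KOH pH 7.5, 5 mM MgCl2, 1 mM DTT, 0.1 mg/ml BSA; 37 ℃, 1 h. SDS/proteinase K stop; 1% agarose with 5 μg/mL chloroquine, SYBR Gold. Relaxed DNA gives % inhibition vs DMSO; 200 μM screen, IC50 from serial dilutions, 3–4 repeats.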

human TOP1 = target: T1, human TOP1 (Homo sapiens, UniProt P11387); experiment: Inhibition of human TOP1 relaxation activity; format: biochemical; details: comparison of IC50 values for TOP3B and TOP1 relaxation
T1 sequence (P11387 1-765): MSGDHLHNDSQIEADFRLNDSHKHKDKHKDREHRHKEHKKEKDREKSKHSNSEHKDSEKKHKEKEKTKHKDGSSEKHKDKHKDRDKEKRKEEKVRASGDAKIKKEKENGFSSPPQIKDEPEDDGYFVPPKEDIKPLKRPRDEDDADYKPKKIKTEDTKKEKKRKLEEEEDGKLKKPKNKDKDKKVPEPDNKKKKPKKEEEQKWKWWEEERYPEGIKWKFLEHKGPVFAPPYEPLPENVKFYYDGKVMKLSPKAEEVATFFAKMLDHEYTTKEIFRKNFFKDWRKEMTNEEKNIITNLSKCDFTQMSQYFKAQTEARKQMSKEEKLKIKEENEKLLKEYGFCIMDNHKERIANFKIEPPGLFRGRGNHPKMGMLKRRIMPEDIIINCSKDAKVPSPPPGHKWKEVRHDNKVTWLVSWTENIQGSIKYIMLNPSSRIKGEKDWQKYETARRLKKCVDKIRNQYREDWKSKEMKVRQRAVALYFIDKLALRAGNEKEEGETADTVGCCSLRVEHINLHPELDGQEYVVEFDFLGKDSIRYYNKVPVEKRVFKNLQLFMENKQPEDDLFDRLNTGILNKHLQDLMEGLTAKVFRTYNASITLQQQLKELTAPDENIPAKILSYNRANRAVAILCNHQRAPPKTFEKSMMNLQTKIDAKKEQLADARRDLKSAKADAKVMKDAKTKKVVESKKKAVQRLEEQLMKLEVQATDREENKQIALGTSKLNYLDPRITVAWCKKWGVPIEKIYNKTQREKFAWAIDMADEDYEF
In short: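 Recombinant human TOP1 expressed in S. cerevisiae EKY3, 1 unit, with 200 ng supercoiled pBAD/Thio plasmid in 10 mM Tris-HCl pH 8.0, 150 mM NaCl, 1 mM EDTA, 0.1 mM spermidine, 0.1 mg/mL BSA, 5% glycerol; 37 °C, 30 min; SDS stop. Run on 1% agarose in TAE, 20 h at 25 V; ethidium bromide stain. Remaining supercoiled DNA quantified as % inhibition vs DMSO; TOP1 IC50 compared with TOP3B IC50.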

Chain of human TOP3B (O95985 whole entry): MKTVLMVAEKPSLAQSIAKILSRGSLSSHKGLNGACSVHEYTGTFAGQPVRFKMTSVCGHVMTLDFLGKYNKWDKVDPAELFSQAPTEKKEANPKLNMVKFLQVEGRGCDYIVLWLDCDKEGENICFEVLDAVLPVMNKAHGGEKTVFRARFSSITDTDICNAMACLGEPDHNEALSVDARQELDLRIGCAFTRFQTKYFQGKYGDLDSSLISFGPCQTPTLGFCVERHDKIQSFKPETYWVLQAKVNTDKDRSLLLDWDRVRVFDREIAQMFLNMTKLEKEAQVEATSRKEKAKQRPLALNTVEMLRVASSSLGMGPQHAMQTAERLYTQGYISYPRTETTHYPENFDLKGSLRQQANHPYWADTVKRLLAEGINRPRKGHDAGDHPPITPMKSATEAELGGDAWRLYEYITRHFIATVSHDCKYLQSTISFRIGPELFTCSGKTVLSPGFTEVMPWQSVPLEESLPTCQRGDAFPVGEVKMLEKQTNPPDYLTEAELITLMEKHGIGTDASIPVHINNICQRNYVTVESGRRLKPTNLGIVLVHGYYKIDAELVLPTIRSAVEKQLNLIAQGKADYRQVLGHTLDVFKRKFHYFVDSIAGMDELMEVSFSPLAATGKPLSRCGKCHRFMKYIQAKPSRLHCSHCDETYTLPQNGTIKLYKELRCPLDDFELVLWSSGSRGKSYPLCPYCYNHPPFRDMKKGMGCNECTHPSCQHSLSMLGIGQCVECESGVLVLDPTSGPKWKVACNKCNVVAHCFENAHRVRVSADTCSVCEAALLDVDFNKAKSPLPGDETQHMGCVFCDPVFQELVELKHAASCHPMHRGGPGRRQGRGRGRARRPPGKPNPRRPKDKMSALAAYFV
Chain of human TOP3B (Q9H7E2 whole entry partner): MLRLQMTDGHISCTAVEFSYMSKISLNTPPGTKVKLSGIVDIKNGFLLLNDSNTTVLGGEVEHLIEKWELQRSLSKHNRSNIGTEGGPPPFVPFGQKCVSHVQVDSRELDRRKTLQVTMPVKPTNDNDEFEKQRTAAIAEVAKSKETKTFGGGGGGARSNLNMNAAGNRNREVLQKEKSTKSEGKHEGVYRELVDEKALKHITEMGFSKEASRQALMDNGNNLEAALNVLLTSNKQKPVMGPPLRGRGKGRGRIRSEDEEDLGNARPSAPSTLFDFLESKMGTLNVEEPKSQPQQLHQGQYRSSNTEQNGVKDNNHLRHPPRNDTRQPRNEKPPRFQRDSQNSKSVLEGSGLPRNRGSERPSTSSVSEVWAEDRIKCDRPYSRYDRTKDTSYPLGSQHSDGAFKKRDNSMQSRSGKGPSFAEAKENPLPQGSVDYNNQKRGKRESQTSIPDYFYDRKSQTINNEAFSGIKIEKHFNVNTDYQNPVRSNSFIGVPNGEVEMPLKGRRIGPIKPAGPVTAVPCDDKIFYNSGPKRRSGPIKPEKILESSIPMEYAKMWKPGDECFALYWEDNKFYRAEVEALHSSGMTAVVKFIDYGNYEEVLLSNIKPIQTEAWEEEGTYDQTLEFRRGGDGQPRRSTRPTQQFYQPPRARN

Row | IC50 (human TOP3B) [µM] | SMILES | Inhibition of the DNA relaxation activity of human TOP3B (human TOP3B) | Selectivity for inhibition of human TOP3B versus TOP1 (human TOP1)
1 | – | Cc1cn(-c2cc(NC(=O)c3ccc(C)c(Nc4nccc(-c5cnccn5)n4)c3)cc(C(F)(F)F)c2)cn1 [radotinib] | Inhibition was observed only for bemcentinib | –
2 | 34.3 | Nc1nc(Nc2ccc3c(c2)CC[C@@H](N2CCCC2)CC3)nn1-c1cc2c(nn1)-c1ccccc1CCC2 [bemcentinib] | Inhibition was observed | inhibits TOP3B with greater potency than TOP1
3 | – | Cc1cc(Nc2ncnc3ccc(NC4=NC(C)(C)CO4)cc23)ccc1Oc1ccn2ncnc2c1 [tucatinib] | Inhibition was observed only for bemcentinib | –
4 | – | CN1CCN(C2CCN(C(=O)Nc3cc(Oc4ccc(NC(=O)C5(C(=O)Nc6ccc(F)cc6)CC5)c(F)c4)ccn3)CC2)CC1 [golvatinib] | Inhibition was observed only for bemcentinib | –
5 | – | Cc1cn(-c2cc(NC(=O)c3ccc(C)c(Nc4nccc(-c5cccnc5)n4)c3)cc(C(F)(F)F)c2)cn1 [nilotinib] | Inhibition was observed only for bemcentinib | –
6 | – | CNC(=O)c1cc(Oc2ccc(NC(=O)Nc3cc(C(C)(C)C)nn3-c3ccc4ncccc4c3)c(F)c2)ccn1 [rebastinib] | Inhibition was observed only for bemcentinib | –

From article PMC11956937 (bioRxiv, 2025)
